Legend:
[1] = molecular target: T1, Melanocortin receptor 5 (Homo sapiens, UniProt P33032); test: Activity against hMC5R transfected in HEK293 cells by intracellular cAMP accumulation; assay type: functional, cell-based
In short: (§1)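 HEK293 cells stably transfected with human receptor, grown to confluence in MEM with 10% FBS, seeded 48 h before assay. Cells preincubated 1 min at 37 °C in EBSS with IBMX (0.5 mM stock). Peptide added (10^-10 to 10^-5 M), 3 min at 37 °C. Stopped with ice-cold Tris/EDTA, boiled, cAMP measured by competitive binding kit. EC50 from nonlinear least-squares fit; mean of two experiments in triplicate.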

[2] = molecular target: T2, Melanocortin receptor 4 (Homo sapiens, UniProt P32245); test: Inhibitory activity against hMC4R transfected in HEK293 cells; assay type: cell-based
T2 sequence (P32245 whole entry): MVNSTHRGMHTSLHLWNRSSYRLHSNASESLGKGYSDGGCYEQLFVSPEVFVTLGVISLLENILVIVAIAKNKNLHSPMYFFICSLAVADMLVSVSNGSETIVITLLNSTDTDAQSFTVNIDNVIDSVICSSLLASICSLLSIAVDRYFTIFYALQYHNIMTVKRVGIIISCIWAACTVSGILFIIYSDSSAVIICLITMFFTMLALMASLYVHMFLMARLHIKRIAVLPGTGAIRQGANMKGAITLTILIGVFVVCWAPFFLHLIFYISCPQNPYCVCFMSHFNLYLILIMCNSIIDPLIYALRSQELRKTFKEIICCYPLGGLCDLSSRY
In short: (§2)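 Competition binding on whole HEK293 cells stably expressing the human receptor, seeded 48 h prior. Binding buffer was MEM, 25 mM HEPES pH 7.4, 0.2% BSA, 1,10-phenanthroline, leupeptin and bacitracin. Cells washed and lysed, then gamma counted. IC50 from nonlinear least-squares fit; mean of two experiments in triplicate.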

[3] = molecular target: T3, Melanocortin receptor 3 (Homo sapiens, UniProt P41968); test: Inhibitory activity against hMC3R transfected in HEK293 cells; assay type: cell-based; in short: as §2
T3 sequence (P41968 whole entry): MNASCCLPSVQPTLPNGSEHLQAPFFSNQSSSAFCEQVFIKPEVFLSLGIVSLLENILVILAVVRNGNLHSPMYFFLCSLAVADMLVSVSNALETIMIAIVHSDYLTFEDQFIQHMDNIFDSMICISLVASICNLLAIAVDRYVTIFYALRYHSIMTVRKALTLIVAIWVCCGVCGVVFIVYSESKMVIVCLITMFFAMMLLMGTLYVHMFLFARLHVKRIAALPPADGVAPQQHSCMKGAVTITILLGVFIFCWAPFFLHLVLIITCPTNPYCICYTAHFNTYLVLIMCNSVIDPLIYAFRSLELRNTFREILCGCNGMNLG

[4] = molecular target: T4, Melanocyte-stimulating hormone receptor (Homo sapiens, UniProt Q01726); test: Activity against hMC1R transfected in HEK293 cells by intracellular cAMP accumulation; assay type: functional, cell-based; in short: as §1
[5] = molecular target: T4, Melanocyte-stimulating hormone receptor; test: Inhibitory activity against hMC1R transfected in HEK293 cells; assay type: cell-based; in short: as §2
Target sequence in this assay (Q01726 whole entry): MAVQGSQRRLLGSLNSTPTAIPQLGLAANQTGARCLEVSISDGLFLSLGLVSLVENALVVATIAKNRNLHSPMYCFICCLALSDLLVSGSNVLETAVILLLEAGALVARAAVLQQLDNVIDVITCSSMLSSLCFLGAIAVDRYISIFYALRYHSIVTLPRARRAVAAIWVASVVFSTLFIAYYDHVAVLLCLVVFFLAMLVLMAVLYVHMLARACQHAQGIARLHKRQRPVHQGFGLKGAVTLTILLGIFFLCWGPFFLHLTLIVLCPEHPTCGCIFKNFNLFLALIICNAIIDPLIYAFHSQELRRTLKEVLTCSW

[6] = molecular target: T1, Melanocortin receptor 5; test: Inhibitory activity against hMC5R transfected in HEK293 cells; assay type: cell-based; in short: as §2
[7] = molecular target: T2, Melanocortin receptor 4; test: Activity against hMC4R transfected in HEK293 cells by intracellular cAMP accumulation; assay type: functional, cell-based; in short: as §1
[8] = molecular target: T3, Melanocortin receptor 3; test: Activity against hMC3R transfected in HEK293 cells by intracellular cAMP accumulation; assay type: functional, cell-based; in short: as §1

T1 sequence (P33032 whole entry): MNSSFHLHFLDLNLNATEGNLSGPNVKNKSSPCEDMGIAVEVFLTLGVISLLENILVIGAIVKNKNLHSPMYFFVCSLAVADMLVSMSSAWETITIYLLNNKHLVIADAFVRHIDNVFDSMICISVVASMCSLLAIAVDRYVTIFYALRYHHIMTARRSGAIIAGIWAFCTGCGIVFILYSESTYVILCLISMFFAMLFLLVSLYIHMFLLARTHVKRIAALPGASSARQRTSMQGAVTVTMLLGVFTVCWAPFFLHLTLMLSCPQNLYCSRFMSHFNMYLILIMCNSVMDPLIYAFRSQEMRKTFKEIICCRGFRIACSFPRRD

CCCC[C@@H]1NC(=O)CC[C@@H](C(N)=O)NC(=O)[C@H](Cc2c[nH]c3ccccc23)NC(=O)[C@H](CCCN=C(N)N)NC(=O)[C@@H](Cc2ccccc2)NC(=O)[C@H](C(C)C)NC1=O
%max [1]: 75%
EC50 [1]: 180 nM
IC50 [2]: 2500 nM
IC50 [3]: 600 nM
%max [4]: 0%
EC50 [4]: > 10000 nM
IC50 [5]: > 10000 nM
IC50 [6]: 110 nM
%max [7]: 25%
EC50 [7]: 3000 nM
%max [8]: 108%
EC50 [8]: 27 nM

— ChEMBL document CHEMBL1138987, “Development of cyclic gamma-MSH analogues with selective hMC3R agonist and hMC3R/hMC5R antagonist activities” (J Med Chem, 2006)
